Experimental data: publication PMC4824313 (Bioorganic & medicinal chemistry letters, 2016)
One block for each compound: values may come before it.

Columns and labels:
rat mGlu1 = rat mGlu1 (Rattus norvegicus, UniProt P23385); assay: rat mGlu1 calcium mobilization assay; format: cell-based; details: for mGlu1 pIC50 (± SEM): Calcium mobilization assay, rat mGlu1, NAM; for mGlu1 NAM activity (in words): top concentration tested 30 μM
rat mGlu5 = rat mGlu5 (Rattus norvegicus, UniProt P31424); assay: rat mGlu5 calcium mobilization assay; format: cell-based
Sequence of rat mGlu5 (P31424 21-1203): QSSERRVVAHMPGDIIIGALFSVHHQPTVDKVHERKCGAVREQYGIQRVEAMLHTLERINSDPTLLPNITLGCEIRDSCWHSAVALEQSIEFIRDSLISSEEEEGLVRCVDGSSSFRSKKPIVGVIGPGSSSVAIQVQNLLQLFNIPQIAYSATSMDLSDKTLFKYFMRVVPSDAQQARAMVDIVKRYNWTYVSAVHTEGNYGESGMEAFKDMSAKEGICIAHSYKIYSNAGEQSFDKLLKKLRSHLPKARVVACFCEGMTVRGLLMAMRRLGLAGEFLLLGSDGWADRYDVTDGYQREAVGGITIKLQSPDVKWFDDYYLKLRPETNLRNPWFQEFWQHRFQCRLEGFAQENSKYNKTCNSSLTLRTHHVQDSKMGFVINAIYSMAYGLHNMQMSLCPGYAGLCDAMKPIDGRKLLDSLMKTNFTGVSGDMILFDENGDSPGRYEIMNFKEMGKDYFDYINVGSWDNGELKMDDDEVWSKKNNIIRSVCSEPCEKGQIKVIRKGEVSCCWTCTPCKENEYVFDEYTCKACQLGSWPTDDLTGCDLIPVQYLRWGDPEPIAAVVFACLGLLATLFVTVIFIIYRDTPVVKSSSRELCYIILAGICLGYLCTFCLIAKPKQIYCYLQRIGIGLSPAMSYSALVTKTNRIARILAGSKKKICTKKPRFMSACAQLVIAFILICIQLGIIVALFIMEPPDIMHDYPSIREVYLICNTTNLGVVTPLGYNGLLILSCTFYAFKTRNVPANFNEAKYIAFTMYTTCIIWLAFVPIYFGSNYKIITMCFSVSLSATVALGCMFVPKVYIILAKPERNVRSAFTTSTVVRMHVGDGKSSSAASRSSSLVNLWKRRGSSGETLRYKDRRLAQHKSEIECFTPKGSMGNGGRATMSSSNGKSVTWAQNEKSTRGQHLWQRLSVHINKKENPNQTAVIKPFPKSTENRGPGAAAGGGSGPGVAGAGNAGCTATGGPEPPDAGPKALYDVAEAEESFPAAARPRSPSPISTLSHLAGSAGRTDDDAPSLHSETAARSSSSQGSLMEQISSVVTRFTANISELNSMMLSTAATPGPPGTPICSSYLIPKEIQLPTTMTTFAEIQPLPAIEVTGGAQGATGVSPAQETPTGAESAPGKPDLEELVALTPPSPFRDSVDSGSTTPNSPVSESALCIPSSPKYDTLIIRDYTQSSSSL

[1] = tested on: remaining six members of the mGlu family; assay: mGlu selectivity fold-shift experiments on orthosteric agonist CRC; format: cell-based
[2] = tested on: 68 clinically relevant targets; assay: radioligand binding assay panel of 68 clinically relevant targets; details: 10 μM; significant = greater than or equal to 50% inhibition of binding
Method in brief: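 Test compound was screened at a single 10 μM concentration for displacement of radioligand binding at each panel target. Inhibition of binding of at least 50% was counted as a significant response.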

369 kinases = assay: kinase panel of 369 kinases; format: biochemical; details: 10 μM
Rat IV PK = format: in vivo, male Sprague-Dawley rats; details: male, Sprague-Dawley, plasma, 0.2 mg/kg
Method in brief: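 Male Sprague-Dawley rats were dosed IV with 2 animals per time point. The plasma concentration–time profile gave half-life, plasma clearance and steady-state volume of distribution.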

[3] = Rat IP PK time course study; format: in vivo, male Sprague-Dawley rats; details: rats; IP 10 mg/kg
Method in brief: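 Male Sprague-Dawley rats received a single 10 mg/kg IP dose, with 2 animals per time point. Plasma was followed over time for Tmax, Cmax and AUC. Brain and plasma were taken at 15 min to give Kp and Kp,uu. Unbound brain concentration was estimated from these exposures combined with fraction unbound from equilibrium dialysis.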

[4] = Mouse IP PK time course study; format: in vivo, male CD-1 mice; details: mice; IP 30 mg/kg
Method in brief: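 Tissue distribution was run in parallel under the same conditions, with brain and plasma taken at 30 min to give Kp and Kp,uu. Unbound brain concentration was estimated from these exposures combined with fraction unbound from equilibrium dialysis.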

Sequence of rat mGlu1 (P23385 19-1199): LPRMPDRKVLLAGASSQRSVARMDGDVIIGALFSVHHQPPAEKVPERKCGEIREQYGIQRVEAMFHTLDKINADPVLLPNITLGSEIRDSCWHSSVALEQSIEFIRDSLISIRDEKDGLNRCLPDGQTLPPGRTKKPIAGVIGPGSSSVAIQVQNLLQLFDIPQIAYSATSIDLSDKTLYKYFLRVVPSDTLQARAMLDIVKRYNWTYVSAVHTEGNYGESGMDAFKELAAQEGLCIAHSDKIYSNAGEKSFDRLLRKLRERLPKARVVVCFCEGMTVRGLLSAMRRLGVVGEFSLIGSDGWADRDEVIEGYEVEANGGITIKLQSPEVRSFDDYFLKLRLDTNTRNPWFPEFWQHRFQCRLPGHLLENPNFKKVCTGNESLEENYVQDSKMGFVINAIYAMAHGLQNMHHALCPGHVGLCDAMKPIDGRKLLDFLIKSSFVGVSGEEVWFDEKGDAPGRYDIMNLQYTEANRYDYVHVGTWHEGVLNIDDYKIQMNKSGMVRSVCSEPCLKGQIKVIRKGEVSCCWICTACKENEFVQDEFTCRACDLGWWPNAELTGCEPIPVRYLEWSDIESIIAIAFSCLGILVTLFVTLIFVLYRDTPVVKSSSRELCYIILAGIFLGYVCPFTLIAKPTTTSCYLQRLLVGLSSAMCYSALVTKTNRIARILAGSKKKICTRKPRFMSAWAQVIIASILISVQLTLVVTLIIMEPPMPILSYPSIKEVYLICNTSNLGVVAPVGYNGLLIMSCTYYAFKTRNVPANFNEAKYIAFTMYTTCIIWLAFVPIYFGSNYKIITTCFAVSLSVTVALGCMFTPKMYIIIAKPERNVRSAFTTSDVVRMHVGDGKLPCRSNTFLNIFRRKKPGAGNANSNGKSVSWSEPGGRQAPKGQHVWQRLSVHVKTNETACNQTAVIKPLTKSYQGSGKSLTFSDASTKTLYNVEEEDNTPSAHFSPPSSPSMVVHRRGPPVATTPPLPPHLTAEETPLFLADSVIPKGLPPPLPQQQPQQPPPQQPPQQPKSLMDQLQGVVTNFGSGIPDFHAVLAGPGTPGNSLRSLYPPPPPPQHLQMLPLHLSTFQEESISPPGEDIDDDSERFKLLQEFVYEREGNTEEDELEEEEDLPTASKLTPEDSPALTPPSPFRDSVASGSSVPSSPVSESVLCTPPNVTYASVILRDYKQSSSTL

mGlu1 pIC50 (± SEM) (rat mGlu1): < 4.5
SMILES: C[C@H](Nc1ncnc2c1nn1ccccc21)C1CC1 [Compound 12]

mGlu5 NAM potency relative to mGlu1 NAM activity (rat mGlu5; rat mGlu5 vs rat mGlu1): approximately ten-fold less
SMILES: CC(C)(C)CCNc1ncnc2c1nn1ccccc21 [Compound 18]

SMILES: CCC(C)(C)Nc1ncnc2c1nn1ccccc21 [Compound 19]
mGlu1 NAM activity (in words) (rat mGlu1): only a weak mGlu1 NAM, inhibiting the glutamate response only at the top concentration tested

mGlu5 pIC50 (± SEM) (rat mGlu5; Calcium mobilization assay, rat mGlu5, NAM): 6.89 ± 0.29
number of the 68 targets with no significant responses [2]: 62
number of kinases of 369 inhibited more than 50% (369 kinases): eight
Vd (Rat IV PK): 3.1 L/kg
estimated unbound brain concentration [3]: approximately 100 nM
estimated unbound brain concentration [4]: approximately 100 nM
SMILES: CC1(C)CCC(Nc2ncnc3c2nn2ccccc32)CC1 [Compound 29, N-(4,4-dimethylcyclohexyl)pyrido[1′,2′:1,5]pyrazolo[4,3-d]pyrimidin-4-amine]
effect on the orthosteric agonist concentration-response curve (fold-shift) ([1]; 10 μM, remaining six mGlus): no significant effects were observed
selectivity for the group I mGlu receptors ([1]; versus remaining six mGlus): > 75 fold

mGlu1 NAM activity (in words) (rat mGlu1): weak mGlu1 NAM activity
SMILES: C[C@H]1CC[C@H](Nc2nc(N)nc3c2nn2ccccc32)CC1 [Compound 41]

mGlu1 pIC50 (± SEM) (rat mGlu1): < 4.5
SMILES: CNc1nc(N[C@H]2CC[C@H](C)CC2)c2nn3ccccc3c2n1 [Compound 42]

mGlu1 pIC50 (± SEM) (rat mGlu1): < 4.5
SMILES: CN(C)c1nc(N[C@H]2CC[C@H](C)CC2)c2nn3ccccc3c2n1 [Compound 43]

mGlu1 pIC50 (± SEM) (rat mGlu1): < 4.5
SMILES: CC(C)Nc1nc(N[C@H]2CC[C@H](C)CC2)c2nn3ccccc3c2n1 [Compound 44]
